Test results from ChEMBL document CHEMBL5365527, “Structure-Guided Design of Nurr1 Agonists Derived from the Natural Ligand Dihydroxyindole” (J Med Chem, 2023).
pEC50, pKd: −log10 of the molar value. Calls of active or inactive are those of the source. The calls are words filed in the database; no cut-off is given here.

Legend:
HEK-293T [1] = assay: Cytotoxicity against human HEK293T cells co-transfected with Gal4-fused human Nurr1 LBD and pFR-Luc/pRL-SV40 assessed as decrease in renilla luciferase activity at 100 uM incubated for 16 hrs by Dual-Glo luciferase assay relative to control
HEK293T [2] = assay: (§1) Agonist activity at Nurr1 LBD (unknown origin) transfected in human HEK293T cells co-transfected with pFR-Luc/pRL-SV40 assessed as maximum activation of luciferase activity at 1 uM incubated for 16 hrs in presence of 5-Chloro-N-{5-chloro-2-[2-(dimethylamino)ethoxy]phenyl}-1H-indole-6-carboxamide by Gal4 hybrid reporter gene assay relative to control; assay type: cell-based; conditions: filed as agonist
Method in brief: (§2)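 Gal4–Nurr1 LBD hybrid reporter assay in HEK293T cells (DMEM high glucose, 10% FCS, 37 °C, 5% CO2), transiently transfected with pFA-CMV-hNurr1-LBD, pFR-Luc reporter and pRL-SV40 control. Treatment began 5 h after transfection, 16 h in Opti-MEM with 0.1% DMSO, read by dual luciferase. Firefly/Renilla ratio ×1000 gave RLU; fold activation taken vs untreated control. At least three independent experiments, each in duplicate.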

HEK293T [3] = assay: as §1, with “7-Chloro-N-{5-chloro-2-[2-(dimethylamino)ethoxy]phenyl}quinolin-4-amine” for “5-Chloro-N-{5-chloro-2-[2-(dimethylamino)ethoxy]phenyl}-1H-indole-6-carboxamide”; assay type: cell-based; conditions: filed as agonist
Method in brief: as §2

[4] = target: Nuclear receptor subfamily 4 group A member 2 (Rattus norvegicus) (UniProt Q07917); assay: Agonist activity at Nurr1 in rat N27 cells assessed as increase in VMAT mRNA expression level at 30 to 100 uM incubated for 16 hrs by qPCR analysis; assay type: cell-based; conditions: filed as agonist, dose 30-100 µM
Method in brief: (§3)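 Rat N27 dopaminergic cells in RPMI 1640 with 10% FCS, switched to 0.2% FCS 7 h after seeding and held 24 h more. Stimulated 16 h with compound in 0.1% DMSO, with 0.1% DMSO as vehicle control. Total RNA was heat-linearized at 65 °C before reverse transcription. SYBR green qPCR ran 40 cycles with a melt curve. Target mRNA normalized to GAPDH by ΔCt, expressed relative to vehicle.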

[5] = target: Nuclear receptor subfamily 4 group A member 2 (Rattus norvegicus) (UniProt Q07917); assay: Agonist activity at Nurr1 in rat N27 cells assessed as increase in SOD2 mRNA expression level at 30 to 100 uM incubated for 16 hrs by qPCR analysis; assay type: cell-based; conditions: filed as agonist, dose 30-100 µM
Method in brief: as §3

[6] = target: Nuclear receptor subfamily 4 group A member 2 (Rattus norvegicus) (UniProt Q07917); assay: Agonist activity at Nurr1 in rat N27 cells assessed as increase in SOD1 mRNA expression level at 30 to 100 uM incubated for 16 hrs by qPCR analysis; assay type: cell-based; conditions: filed as agonist, dose 30-100 µM
Method in brief: as §3

[7] = target: T1, Nuclear receptor subfamily 4 group A member 2 (Homo sapiens, UniProt P43354); assay: Agonist activity at Gal4-fused human Nurr1 LBD transfected in human HEK293T cells co-transfected with pFR-Luc/pRL-SV40 assessed as activation of luciferase activity incubated for 16 hrs by Dual-Glo luciferase assay
[8] = target: Nuclear receptor subfamily 4 group A member 2 (Rattus norvegicus) (UniProt Q07917); assay: Agonist activity at Nurr1 in rat N27 cells assessed as increase in TH mRNA expression level at 30 to 100 uM incubated for 16 hrs by qPCR analysis; assay type: cell-based; conditions: filed as agonist, dose 30-100 µM
Method in brief: as §3

[9] = target: T1, Nuclear receptor subfamily 4 group A member 2; assay: Binding affinity to Nurr1 LBD (unknown origin) at 200 uM by Isothermal titration calorimetry
HEK-293T [10] = assay: Cytotoxicity against human HEK293T cells assessed as reduction in cell viability at 100 uM incubated for 24 hrs by WST-8 assay; assay type: toxicity, cell-based
Method in brief: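 HEK293T cells were seeded on collagen G-coated wells, 10,000 per well, and after 24 h exposed to compound in Opti-MEM with 0.1% DMSO for 24 h; 0.1% DMSO alone served as untreated control. Metabolic activity was read by WST-8 (10%, 4 h) absorbance at 450 nm. Four biologically independent repeats.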

[11] = target: T1, Nuclear receptor subfamily 4 group A member 2; assay: Binding affinity to Nurr1 LBD (unknown origin) assessed as dissociation constant by Isothermal titration calorimetry
[12] = Glutathione reactivity at pH 7.4 assessed as compound remaining at 125 uM incubated upto 24 hrs by LC-UV-ESI-MS analysis; assay type: physicochemical; conditions: pH 7.4, 24 h
Method in brief: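 Compound (125 μM final) was shaken at 37 °C with 2.5 mM glutathione in PBS pH 7.4 (1% DMSO final). Aliquots at 0, 6, 18 and 24 h were diluted in mobile phase containing an internal standard. They were analyzed by reversed-phase LC with UV at 254 nm and positive ESI-MS in SIM mode. AUC was corrected to the internal standard. Run three times.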

T1 sequence (P43354 whole entry, the tested form may be a part): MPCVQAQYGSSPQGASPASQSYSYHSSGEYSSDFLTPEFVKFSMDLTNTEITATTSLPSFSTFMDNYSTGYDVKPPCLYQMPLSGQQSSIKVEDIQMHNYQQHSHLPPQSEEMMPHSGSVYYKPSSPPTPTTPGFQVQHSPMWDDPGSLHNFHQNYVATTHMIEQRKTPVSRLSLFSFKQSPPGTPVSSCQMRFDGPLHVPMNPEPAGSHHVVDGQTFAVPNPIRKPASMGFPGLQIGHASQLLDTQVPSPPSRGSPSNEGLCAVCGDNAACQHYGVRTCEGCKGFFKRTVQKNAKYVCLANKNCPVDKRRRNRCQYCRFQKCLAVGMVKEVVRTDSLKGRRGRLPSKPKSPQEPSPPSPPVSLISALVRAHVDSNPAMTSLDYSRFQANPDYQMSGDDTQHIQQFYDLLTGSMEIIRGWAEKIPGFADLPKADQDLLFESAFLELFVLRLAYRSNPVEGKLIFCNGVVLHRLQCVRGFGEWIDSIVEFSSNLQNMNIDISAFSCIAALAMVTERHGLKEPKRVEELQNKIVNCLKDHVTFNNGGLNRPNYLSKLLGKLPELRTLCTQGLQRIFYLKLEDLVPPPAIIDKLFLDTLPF
Nuclear receptor subfamily 4 group A member 2 (Rattus norvegicus), sequence (Q07917 whole entry): as the sequence (P43354 whole entry, the tested form may be a part) above, with T131S, P182R, E354D counted along it

Compound	Activity (HEK-293T [1])	further results
CN(C)CCc1ccc(CN)cc1	Non-Toxic	–
CCN(CC)CC1CCCCC1N (stereo not given)	Toxic	–
C#CCOc1cccc(-c2ccc(NC(=O)C3=C(C(=O)O)CCC3)c(F)c2)c1	–	Emax (HEK293T [2]): 134%; Emax (HEK293T [3]): 177%
Clc1ccc2[nH]ccc2c1	–	Activity [4]: Dose-Dependent Effect; Activity [5]: Dose-Dependent Effect; Activity [6]: Dose-Dependent Effect; pEC50 [7]: 4.40; Activity [8]: Dose-Dependent Effect
CC(C)N1CCC(NC(=O)c2cc3[nH]ccc3cc2Cl)CC1	Non-Toxic	Activity [9]: inactive; Activity (HEK-293T [10]): Non-Toxic
CC(C)CN1CCC(NC(=O)c2cc3[nH]ccc3cc2Cl)CC1	Non-Toxic	–
CC(C)CN1CCC(N)CC1	Non-Toxic	–
CN1CCC(Nc2ccccc2NC(=O)c2cc3[nH]ccc3cc2Cl)CC1	Non-Toxic	–
NC1CCC(CC2CCC(NC(=O)c3cc4[nH]ccc4cc3Cl)CC2)CC1 (stereo not given)	Toxic	–
CN(C)Cc1ccccc1CN	Non-Toxic	–
O=C(NCCNC1CCCCC1)c1cc2[nH]ccc2cc1Cl	Non-Toxic	–
CCN1CCN(c2ccc(Cl)cc2N)CC1	Non-Toxic	–
CCN(CC)C1CCC(N)CC1 (stereo not given)	Non-Toxic	–
CN(C)CCc1ccc(CNC(=O)c2cc3[nH]ccc3cc2Cl)cc1	Non-Toxic	–
NCCNC1CCCCC1	Non-Toxic	–
CN(C)CCOc1ccc(Cl)cc1NC(=O)c1cc2c(ccn2C)cc1Cl	–	pKd [11]: 6.00; pEC50 [7]: 4.80
O=C(NCCN1CCC2CCCCC2C1)c1cc2[nH]ccc2cc1Cl (stereo not given)	Non-Toxic	pKd [11]: 5.49; Activity (HEK-293T [10]): Non-Toxic; pEC50 [7]: 4.92
CN(C)C(CN)c1ccc(F)cc1 (stereo not given)	Non-Toxic	–
O=C(NCCc1c[nH]c2ccc(F)cc12)c1cc2[nH]ccc2cc1Cl	Toxic	–
NCc1cc(N)cc(C(F)(F)F)c1	Non-Toxic	–
CC1CCN(CCCNC(=O)c2cc3[nH]ccc3cc2Cl)CC1	Non-Toxic	Activity [9]: inactive; Activity (HEK-293T [10]): Non-Toxic
NCCC12CCCN1CCC2	Non-Toxic	–
CN(C)Cc1ccccc1CNC(=O)c1cc2[nH]ccc2cc1Cl	Non-Toxic	–
NC1CCC(CC2CCC(N)CC2)CC1 (stereo not given)	Non-Toxic	–
NCc1ccc2[nH]ncc2c1	Non-Toxic	–
O=C(NCc1ccc2cc[nH]c2c1)c1cc2[nH]ccc2cc1Cl	Non-Toxic	–

Compound	Activity (HEK-293T [1])	further results
Nc1cc(CNC(=O)c2cc3[nH]ccc3cc2Cl)cc(C(F)(F)F)c1	Toxic	–
NCc1ccc2cc[nH]c2c1	Non-Toxic	–
NCCN1CCC2CCCCC2C1 (stereo not given)	Non-Toxic	–
O=C(Nc1ccccc1NCCCn1ccnc1)c1cc2[nH]ccc2cc1Cl	Non-Toxic	–
CCN(CC)CC1CCCCC1NC(=O)c1cc2[nH]ccc2cc1Cl (stereo not given)	Non-Toxic	–
CN1CCC(Nc2ccccc2N)CC1	Toxic	–
CN1CCC(CN)(c2ccccc2)CC1	Non-Toxic	–
CCCCN1CCC(CNC(=O)c2cc3[nH]ccc3cc2Cl)C1 (stereo not given)	Non-Toxic	pKd [11]: 4.80; pEC50 [7]: 4.55
Nc1ccccc1NCCCn1ccnc1	Non-Toxic	–
CCN(CC)C1CCC(NC(=O)c2cc3[nH]ccc3cc2Cl)CC1 (stereo not given)	Non-Toxic	Activity [9]: inactive; Activity (HEK-293T [10]): Non-Toxic
CN(C)C(CNC(=O)c1cc2[nH]ccc2cc1Cl)c1ccc(F)cc1 (stereo not given)	Non-Toxic	–
CC1CCN(CCCN)CC1	Non-Toxic	–
NCCc1c[nH]c2ccc(F)cc12	Non-Toxic	–
NC(=O)CC1(N)CCCCC1	Non-Toxic	–
CC(C)N1CCC(N)CC1	Non-Toxic	–
CN(C)CCOc1ccc(Cl)cc1N	Non-Toxic	–
CN1CCC(CNC(=O)c2cc3[nH]ccc3cc2Cl)(c2ccccc2)CC1	Non-Toxic	–
O=C(NCCC12CCCN1CCC2)c1cc2[nH]ccc2cc1Cl	Non-Toxic	–
O=C(NCc1ccc2[nH]ncc2c1)c1cc2[nH]ccc2cc1Cl	Toxic	–
CCN1CCN(c2ccc(Cl)cc2NC(=O)c2cc3[nH]ccc3cc2Cl)CC1	Non-Toxic	–
O=C(NCC1CCN(Cc2ccccc2)CC1)c1cc2[nH]ccc2cc1Cl	Non-Toxic	–
NCC1CCN(Cc2ccccc2)CC1	Non-Toxic	–
CN(C)CCOc1ccc(Cl)cc1NC(=O)c1cc2[nH]ccc2cc1Cl	Non-Toxic	Stability [12]: Stable; Activity (HEK-293T [10]): Non-Toxic
CCCCN1CCC(CN)C1 (stereo not given)	Non-Toxic	–
NC(=O)CC1(NC(=O)c2cc3[nH]ccc3cc2Cl)CCCCC1	Non-Toxic	–
